PGC1a acetyl inh: inhibitors of PGC1a acetylation signal, primary screen, cell-based, U2OS, AlphaScreen, inhibitor mode; AlphaScreen anti-acetyl-lysine; with virally co-expressed GCN5 acetyltransferase; inhibition, % at 15.6 µM; AID 651687, 2012; 350,000 compounds, 0.17% hits;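 active = every replicate shows inhibition of at least 40%; inconclusive = mean inhibition at least 40% but some replicate below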
DENV2 CPE rescue: inhibitors of DENV2 cytopathic effect, primary screen, cell-based, plate reader, single concentration; DENV2-infected cells, cytopathic effect rescue; CPE inhibition, % at 9.99 µM; 350,000 compounds, 1.7% hits; AID 651640, 2012; in the data active = CPE inhibition above about 20%, passing the limit was not always enough; inconclusive = no clear call, values can overlap the other calls; tested in BHK-21 cells
SIRT5 inh: SIRT5 desuccinylase inhibitors, primary screen, biochemical, fluorescence imaging, single point, set 5. 330,000 compounds, 1.1% hits. NAD-dependent protein deacylase sirtuin-5, mitochondrial (Homo sapiens), Q9NXA8. Purified SirT5, succinyl-peptide AMC, trypsin-coupled fluorescence. inhibition, % at 15 µM. AID 652115, 2013; in the data active = inhibition above about 15%; inconclusive = no clear call, values can overlap the other calls
Target sequence (Q9NXA8 whole entry, looked up): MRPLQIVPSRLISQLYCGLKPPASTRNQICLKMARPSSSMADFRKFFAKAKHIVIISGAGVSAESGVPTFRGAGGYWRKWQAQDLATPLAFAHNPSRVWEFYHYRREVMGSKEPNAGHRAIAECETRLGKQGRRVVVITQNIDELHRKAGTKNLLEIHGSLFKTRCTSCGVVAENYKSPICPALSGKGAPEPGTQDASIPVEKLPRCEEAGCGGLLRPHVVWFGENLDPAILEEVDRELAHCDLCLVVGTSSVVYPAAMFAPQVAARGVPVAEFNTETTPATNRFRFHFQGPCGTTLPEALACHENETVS
Statin myotox sup: suppressors of statin myotoxicity in C2C12 myotubes, primary screen, cell-based, single point, plate reader; C2C12 myotubes + simvastatin, ATP luminescence, 48 h; scaled: DMSO 0, geranylgeraniol control 100; rescue of ATP level, % at 7.49 µM; 330,000 compounds, 0.78% hits;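 active = mean ATP rescue above about 67%, or every replicate alone reaching that limit, limit read from the data, passing the limit was not always enough; inconclusive = no clear call, values can overlap the other calls; inactive = mean under the limit and some replicate under it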;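 note: myotubes were challenged with 10 µM simvastatin during compound exposure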
S100A4 MyoIIA: inhibitors of S100A4-myosin IIA peptide binding, primary screen, biochemical, fluorescence polarization, TAMRA-MyoIIA peptide; Protein S100-A4 (Homo sapiens), P26447; inhibition, % at 10.7 µM; 360,000 compounds, 0.14% hits; AID 652163, 2013;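 active = mean inhibition of at least 70% across replicates, with every replicate also reaching that level; inconclusive = mean inhibition reaches 70% but some replicates fall short; inactive = mean inhibition below 70%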
Target sequence (P26447 whole entry, looked up): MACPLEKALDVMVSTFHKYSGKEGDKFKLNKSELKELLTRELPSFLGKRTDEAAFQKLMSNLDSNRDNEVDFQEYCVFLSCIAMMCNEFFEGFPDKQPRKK
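Material: S100A4 monomer protein / Buffer or medium: 50 mM HEPES pH 7.2, 10 mM CaCl2, 100 mM KCl / Times: 5 min incubation before reading / Benchmarks: neutral control DMSO, positive control TFP / Reagent: labelled myosin peptide probe, 5 nM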
Each line names hits and unclear results; the compound was inactive in the other large screens; ! = not confirmed by another sample. Rows were chosen to be rich in hits. Some 2.9% of all compounds tested hit in one or more screens of this group.

COCC(=O)N1[C@H](CO)[C@H]2c3ccccc3N(C(=O)c3cccnc3)C[C@H]21	DENV2 CPE rescue 58.8
C[C@H]1CN([C@@H](C)CO)C(=O)c2cccc(NC(=O)c3nc4ccccc4s3)c2O[C@@H]1CN(C)S(=O)(=O)c1ccc(Cl)cc1	none
CCCC(=O)Nc1ccc2c(c1)OC[C@@H](C)N(Cc1ccncc1)C[C@H](C)[C@H](OC)CN(C)C2=O	S100A4 MyoIIA 121.0 (no result: PGC1a acetyl inh)
COc1ccc(S(=O)(=O)NCc2ccccc2)cc1	none (no result: PGC1a acetyl inh, DENV2 CPE rescue, SIRT5 inh, S100A4 MyoIIA)
CC1CCCN(C(=O)c2sc3cc([N+](=O)[O-])ccc3c2Cl)C1 (stereo unspecified)	Statin myotox sup 65.8 (no result: DENV2 CPE rescue, SIRT5 inh, S100A4 MyoIIA)
C[C@H]1CN([C@@H](C)CO)C(=O)c2cccc(NC(=O)Nc3ccc(F)cc3)c2O[C@@H]1CN(C)Cc1ccc(Oc2ccccc2)cc1	none
c1csc(-c2ccn[nH]2)c1	none (no result: PGC1a acetyl inh)
CC(C)C[C@H]1CNC(=O)C(=O)N1C[C@@H]1CCCN1C[C@H](Cc1ccccc1)N1C[C@H](CC(C)C)N(CC2CCCCC2)C(=O)C1=O	DENV2 CPE rescue inconclusive (no result: PGC1a acetyl inh, Statin myotox sup)
CCn1c(CNc2ccc(F)cc2)nnc1SCC(=O)Nc1ccc(OC)cc1	Statin myotox sup 119 (no result: DENV2 CPE rescue, SIRT5 inh, S100A4 MyoIIA)
COc1ccc(CN(CCN2CCOCC2)C(=O)c2c(F)cccc2F)cc1OC	SIRT5 inh 17
Cc1noc(C)c1S(=O)(=O)Nc1ccc2c(c1)CC(=O)N([C@H](C)CO)C[C@H](C)[C@H](CN(C)Cc1ccncc1)O2	SIRT5 inh 19.5
C[C@@H]1CN([C@H](C)CO)C(=O)c2cc(NC(=O)Cc3cn(C)c4ccccc34)ccc2O[C@@H]1CN(C)C(=O)Nc1ccccc1	PGC1a acetyl inh 107.6
COc1ccc(NC(=O)Nc2ccc3c(c2)C(=O)N([C@@H](C)CO)C[C@H](C)[C@H](CN(C)S(=O)(=O)c2ccc(OC)cc2)O3)cc1	none
COc1ccc(S(=O)(=O)Nc2ccc3c(c2)C(=O)N([C@H](C)CO)C[C@H](C)[C@@H](CN(C)C(=O)Nc2c(C)noc2C)OCCCC[C@@H](C)O3)cc1	DENV2 CPE rescue 41
C[C@@H]1CCCCO[C@@H](CN(C)S(=O)(=O)c2ccc(F)cc2)[C@@H](C)CN([C@H](C)CO)C(=O)c2cc(NC(=O)Nc3ccc(C(F)(F)F)cc3)ccc2O1	DENV2 CPE rescue 88 (no result: Statin myotox sup)
CSc1ccccc1OCc1cc(C(=O)NCCN2CCCC(O)C2)no1 (stereo unspecified)	none (no result: Statin myotox sup)
O=C(NCC[C@@H]1CC[C@@H](NC(=O)c2cccnc2)[C@H](CO)O1)Nc1ccc(F)cc1	none
CC(C)NC(=O)N(C)C[C@@H]1OCCCC[C@@H](C)Oc2ccc(NC(=O)c3ccccc3)cc2C(=O)N([C@H](C)CO)C[C@H]1C	none (no result: Statin myotox sup)
COc1cc2c(cc1OC)C(C)N(C(=O)c1sccc1C)CC2 (stereo unspecified)	none
COc1ccc(CNC(=O)CCn2ccc3cc(S(=O)(=O)N4CCCC4)ccc32)cc1	SIRT5 inh 33.6
C[C@H]1CCCCO[C@H](CN(C)C(=O)c2ccncc2)[C@@H](C)CN([C@@H](C)CO)C(=O)c2cc(NS(=O)(=O)c3ccccc3)ccc2O1	none (no result: Statin myotox sup)
C[C@H](CO)N1C[C@H](C)[C@@H](CN(C)Cc2cccnc2)Oc2cc(Br)ccc2S1(=O)=O	DENV2 CPE rescue 45!
COCCN(C[C@@H]1N[C@@H](CO)[C@H]1c1ccc(-c2ccc(F)cc2)cc1)C(C)=O	none
Cc1cc(C(=O)N2CCCC(N3CCN(c4cccc(C(F)(F)F)c4)CC3)C2)no1 (stereo unspecified)	DENV2 CPE rescue inconclusive (no result: PGC1a acetyl inh)
O=C(Cc1cccnc1)N1CC(=O)N2[C@H](CO)[C@@H](c3ccc(C#CC4CC4)cc3)[C@H]2C1	none (no result: Statin myotox sup)
CC(C)NC(=O)N(C)C[C@H]1OCCCC[C@H](C)Oc2ccc(N(C)C)cc2C(=O)N([C@H](C)CO)C[C@@H]1C	none (no result: Statin myotox sup)
Cc1ccc(-c2cn(S(=O)(=O)c3cccc4nsnc34)nc2N)cc1	none (no result: DENV2 CPE rescue, SIRT5 inh, S100A4 MyoIIA)
O=C1NC(=S)S/C1=C/c1ccc(OC(=O)c2ccco2)cc1	SIRT5 inh 80.7
CO[C@H]1CN(C)C(=O)c2cc(NC(=O)CC(F)(F)F)ccc2OC[C@H](C)N(CC2CC2)C[C@H]1C	DENV2 CPE rescue 54 (no result: SIRT5 inh, Statin myotox sup)
C[C@H]1CN([C@@H](C)CO)C(=O)c2cccc(NC(=O)C3CCOCC3)c2O[C@H]1CN(C)S(=O)(=O)c1ccccc1	none
C[C@H](CO)N1C[C@H](C)[C@@H](CN(C)Cc2ccc(Cl)c(Cl)c2)Oc2ccc(NC(=O)c3ccncc3)cc2C1=O	none
Cc1ccc(N(CN2C(=O)c3ccccc3C2=O)C(=O)c2ccc([N+](=O)[O-])cc2[N+](=O)[O-])cc1	SIRT5 inh 112 (no result: PGC1a acetyl inh, DENV2 CPE rescue, Statin myotox sup)

Bioassay records as filed in PubChem.
